Active and inactive are the calls of the source. No cut-off for these calls is given here.
What was measured:
[1] = target: Transthyretin (Homo sapiens) (UniProt P02766); assay: Binding affinity to transthyretin in human serum assessed as protein stabilization at 2:1 compound to TTR ratio after 72 hrs by Western blot
[2] = target: Transthyretin (Homo sapiens) (UniProt P02766); assay: Binding affinity to transthyretin (unknown origin) assessed as free energy changes by ITC method
[3] = target: Transthyretin (Homo sapiens) (UniProt P02766); assay: Binding affinity to transthyretin (unknown origin) in pH 7.4 PBS buffer assessed as protein occupancy at 1:1 compound to TTR ratio by fluorescent probe exclusion assay
[4] = target: Transthyretin (Homo sapiens) (UniProt P02766); assay: Binding affinity to transthyretin in human serum assessed as protein occupancy at 2:1 compound to TTR ratio by fluorescent probe exclusion assay
[5] = target: Transthyretin (Homo sapiens) (UniProt P02766); assay: Binding affinity to transthyretin (unknown origin) assessed as free TdeltaS changes by ITC method
[6] = target: Transthyretin (Homo sapiens) (UniProt P02766); assay: Binding affinity to transthyretin (unknown origin) assessed as free enthalpy changes by ITC method
[7] = target: Transthyretin (Homo sapiens) (UniProt P02766); conditions: 20 uM
[8] = Cmax in human at 250 mg bid; type: ADME, organism-based; set-up: dose 250 mg; conditions: in vivo
Canis familiaris [9] = assay: In-vivo binding affinity to transthyretin in beagle dog serum assessed as protein occupancy 20 mg/kg/day […] dosed as single administration via oral gavage; type: functional, organism-based; conditions: Canis lupus familiaris
Outline: (§1)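 Beagle dogs (2M/2F per group) received one oral gavage dose of 5 or 20 mg/kg in 0.5% methylcellulose; serum collected pre-dose and at 2, 4, 6, 8, 12, 24 hr; compound level by LCMS and TTR occupancy by FPE assay in serum (probe plus DMSO added).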

Albumin [10] = target: T1, Albumin (Homo sapiens, UniProt P02768); assay: Binding affinity to human serum albumin assessed as compound level bound to protein at 30 uM measured 124 hrs after dialysis; type: ADME; conditions: isolated protein, 24 h, in the assay text read “24 hrs” for “124 hrs”
Outline: (§2)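 Compound (30 μM) preincubated 1 hr at 37 °C with purified human serum albumin (600 μM) in 10 mM sodium phosphate, 100 mM KCl, 1 mM EDTA, pH 7.6; gel filtration, then dialysis against buffer 24 hr at room temperature; albumin-bound compound quantified by HPLC at time zero and after dialysis; mean ± SD, n = 3.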

Canis familiaris [11] = assay: In-vivo binding affinity to transthyretin in beagle dog serum assessed as protein occupancy measured at 1 hr post dose on day 7 at 50 to 200 mg/kg/day dosed daily via oral gavage for 7 days by fluorescent probe exclusion assay; type: functional, Canis lupus familiaris
Outline: (§3)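 Male and female beagle dogs gavaged daily 7 days with vehicle (6M/6F) or compound in 0.5% methylcellulose at 50 (2M/2F), 100 (2M/2F) or 200 mg/kg (6M/6F); jugular serum taken pre-dose day 1, pre-dose day 7 and 1 hr post-dose day 7; TTR occupancy by serum FPE assay, read at 3 hr.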

Albumin [12] = target: T1, Albumin; assay: Binding affinity to human serum albumin by ITC method; type: ADME
Canis familiaris [13] = assay: In-vivo binding affinity to transthyretin in beagle dog serum assessed as protein occupancy 5 mg/kg/day […] dosed as single administration via oral gavage; type: functional, organism-based; conditions: Canis lupus familiaris; outline: as §1
[14] = target: T2, Transthyretin (Canis lupus familiaris) (UniProt A0A8I3NFK0); assay: Binding affinity to transthyretin in dog serum assessed as protein stabilization at 10 uM by Western blot
Outline: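 Pooled dog serum with compound (10 μM) or DMSO acidified in acetate buffer pH 4.0 for 0 and 72 h, glutaraldehyde crosslinked, SDS-PAGE, immunoblotted with anti-TTR antiserum (1:2,000); tetramer band intensity expressed relative to DMSO control at 0 hr; mean ± SD, n = 3.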

Canis familiaris [15] = assay: In-vivo binding affinity to transthyretin in beagle dog serum assessed as protein occupancy at 50 to 200 mg/kg/day dosed daily via oral gavage for 7 days by fluorescent probe exclusion assay; type: functional, organism-based; conditions: Canis lupus familiaris; outline: as §3
[16] = target: T2, Transthyretin (Canis lupus familiaris); assay: Binding affinity to transthyretin in dog serum assessed as protein occupancy at 10 uM by fluorescent probe exclusion assay
Outline: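 Pooled commercial beagle dog serum (TTR 4.6 μM) with compound (10 μM, from DMSO stock) and FPE probe (final 3.6 μM); fluorescence ex 328/em 384 nm read for 6 hr at rt; % occupancy at 3 hr versus probe-alone DMSO control; mean ± SD, n = 4.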

Canis familiaris [17] = assay: In-vivo binding affinity to transthyretin in beagle dog serum assessed as protein occupancy measured on day 7 at 50 to 200 mg/kg/day dosed daily via oral gavage for 7 days by fluorescent probe exclusion assay; type: functional, Canis lupus familiaris; outline: as §3
Albumin [18] = target: T1, Albumin; assay: Binding affinity to human serum albumin assessed as compound level bound to protein at 30 uM measured immediately after gel filtration; type: ADME; conditions: isolated protein; outline: as §2
[19] = Cmax in human at 80 mg qd; type: ADME, organism-based; set-up: dose 80 mg; conditions: in vivo
[20] = target: Transthyretin (Homo sapiens) (UniProt P02766); conditions: 10 uM
[21] = target: Transthyretin (Homo sapiens) (UniProt P02766); assay: Binding affinity to transthyretin (unknown origin) in human serum assessed as protein occupancy at 200 uM by fluorescent probe exclusion assay
[22] = target: Transthyretin (Homo sapiens) (UniProt P02766); conditions: 10 uM; remark: listed apart in the source
[23] = target: Transthyretin (Homo sapiens) (UniProt P02766); conditions: 10 uM; remark: listed apart in the source
[24] = target: Transthyretin (Homo sapiens) (UniProt P02766); conditions: 10 uM; remark: listed apart in the source
Albumin [25] = target: T1, Albumin; assay: Binding affinity to human serum albumin; type: ADME
[26] = target: Transthyretin (Homo sapiens) (UniProt P02766); conditions: 10 uM; remark: listed apart in the source

T1 sequence (P02768 whole entry): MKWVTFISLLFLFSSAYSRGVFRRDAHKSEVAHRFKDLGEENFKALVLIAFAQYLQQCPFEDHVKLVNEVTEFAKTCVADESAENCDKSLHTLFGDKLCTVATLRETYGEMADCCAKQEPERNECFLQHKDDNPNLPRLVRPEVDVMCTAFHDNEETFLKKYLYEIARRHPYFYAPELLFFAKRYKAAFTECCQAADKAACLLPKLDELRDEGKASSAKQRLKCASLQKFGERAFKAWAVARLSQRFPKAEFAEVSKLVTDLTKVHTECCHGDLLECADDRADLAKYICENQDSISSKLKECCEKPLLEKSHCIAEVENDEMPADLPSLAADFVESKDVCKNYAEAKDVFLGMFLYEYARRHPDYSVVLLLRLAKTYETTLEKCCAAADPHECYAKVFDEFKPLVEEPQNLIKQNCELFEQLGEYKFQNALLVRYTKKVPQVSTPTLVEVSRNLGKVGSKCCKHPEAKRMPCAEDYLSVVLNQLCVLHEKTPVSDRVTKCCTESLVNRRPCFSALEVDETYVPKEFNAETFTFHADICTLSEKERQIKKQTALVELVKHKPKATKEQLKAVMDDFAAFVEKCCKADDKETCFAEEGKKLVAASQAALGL

Structure (SMILES) | Activity [1] | deltaG [2] | Occ [3] | Occ [4] | TdeltaS [5] | deltaH [6] | further results
Cc1n[nH]c(C)c1CCCOc1cc(C(=O)O)ccc1I | 86.7% | -9.61 kcal/mol | 58.3% | 75.9% | -0.21 kcal/mol | -9.82 kcal/mol | 
O=C(O)c1cc(-c2ccc(F)cc2F)ccc1O [DIFLUNISAL] |  |  | 28.7% |  | 0.34 kcal/mol | -8.38 kcal/mol | Occ [7]: 65%; Cmax [8]: 200 µM
Cc1n[nH]c(C)c1CCCOc1cc(C(=O)O)ccc1F [ACORAMIDIS] |  |  |  |  |  |  | Activity (Canis familiaris [9]): Active; PB (Albumin [10]): 7.8 µM; Occ (Canis familiaris [11]): >97%; Kd (Albumin [12]): 8 µM; Activity (Canis familiaris [13]): Active; Activity [14]: Active; Activity (Canis familiaris [15]): Dose-dependent effect; Activity [16]: Active; Occ (Canis familiaris [17]): 81 - 94%; PB (Albumin [18]): 18.3 µM
COC(=O)c1ccc(F)c(OCCCc2c(C)n[nH]c2C)c1 | 70.4% | -8.99 kcal/mol | 38.5% | 63.2% | 2.5 kcal/mol | -6.49 kcal/mol | 

Further lines, with some results ahead:

Activity [1] | deltaG [2] | Occ [3] | Occ [4] | TdeltaS [5] | deltaH [6] | Structure (SMILES) | further results
23.2% | -8.1 kcal/mol | 17.2% | 20.8% | 6 kcal/mol | -2.1 kcal/mol | CCc1n[nH]c(CC)c1CCCOc1cc(C(=O)O)ccc1F | 
41.5% |  | 49.9% | 49% | 6.39 kcal/mol | -5 kcal/mol | O=C(O)c1ccc2nc(-c3cc(Cl)cc(Cl)c3)oc2c1 | PB (Albumin [10]): 18.8 µM; Cmax [19]: 20 µM; Occ [20]: 41.5%; Activity [14]: Active; Occ [21]: 65%; Occ [22]: 68.2%; Occ [23]: Active; Occ [24]: Active; Activity [16]: Active; Kd (Albumin [25]): 2.5 µM; PB (Albumin [18]): 24.1 µM; Occ [26]: Active
32.1% | -9 kcal/mol | 29.7% | 43% | 4.27 kcal/mol | -4.73 kcal/mol | Cc1nn(C)c(C)c1CCCOc1cc(C(=O)O)ccc1F | 

Source: ChEMBL document CHEMBL4196168 (J Med Chem, 2018)
